Molecules are shown by their SMILES. Calls of active or inactive are those of the source. The rule behind the calls is not given here.

Assay [1] relates to A2780. The assay can be described thus: Cell cycle arrest in human A2780 cells assessed as accumulation at G1 phase incubated for 24 hrs by propidium iodide staining based flow cytometry (reference value: 61.8%). It counts as functional. (In general: Flow cytometry measures light scatter and fluorescence of single cells or particles in a stream.)
Assay [2] deals with A2780cisR. The assay can be described thus: Cell cycle arrest in human A2780cisR cells assessed as accumulation at G1 phase incubated for 24 hrs by propidium iodide staining based flow cytometry (reference value: 68.7%). The assay is classed as functional.
For assay [3], the system named is J82. In words: Cell cycle arrest in human J82 cells assessed as accumulation at G1 phase incubated for 24 hrs by propidium iodide staining based flow cytometry (reference value: 69.6%). The assay is classed as functional.
In assay [4] the test system is J82. The assay can be described thus: Cell cycle arrest in cisplatin resistant human J82 cells assessed as accumulation at G1 phase incubated for 24 hrs by propidium iodide staining based flow cytometry (reference value: 78.1%). The assay is classed as functional.
Assay [5] deals with J82. In words: Induction of apoptosis in human J82 cells assessed as depolarization of mitochondrial membrane potential at 20 uM incubated for 2 hrs by hoechst 33342 staining based fluorescence microscopy. It counts as functional, cell-based. An outline of the steps:
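J82 cells treated 2 h with PXA, then labelled 20 min with TMRE plus Hoechst 33342. ΔΨm read by high-content fluorescence imaging. Untreated medium and 20 µM CCCP served as controls.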

The subject of assay [6] is J82. In words: Induction of apoptosis in cisplatin resistant human J82 cells assessed as depolarization of mitochondrial membrane potential at 20 uM incubated for 2 hrs by hoechst 33342 staining based fluorescence microscopy. It counts as functional, cell-based. The gist of the method: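 J82CisR cells exposed 2 h, then labelled with TMRE and Hoechst 33342 for 20 min. TMRE signal imaged on a high-content fluorescence imaging platform. Untreated medium control and 20 µM CCCP positive control.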

Assay [7] relates to A2780. The assay can be described thus: Induction of apoptosis in human A2780 cells assessed as decrease in mitochondrial membrane potential at 20 uM incubated for 24 hrs by TMRE staining based flow cytometry. It counts as functional, cell-based. An outline of the steps: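 Cells seeded overnight; medium switched to FBS-free just before treatment to avoid TMRE ester cleavage. Exposure 1 h, 2 h or 24 h, then TMRE staining for 20 min. Cells trypsinized, centrifuged at 4 °C and read by flow cytometry. Medium as negative control, 20 µM CCCP as positive control. […]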

For assay [8], the system named is A2780cisR. The assay can be described thus: Induction of apoptosis in human A2780cisR cells assessed as decrease in mitochondrial membrane potential at 20 uM incubated for 24 hrs by TMRE staining based flow cytometry. The assay is classed as functional, cell-based. The gist of the method:
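Cells seeded overnight; complete medium swapped for FBS-free medium just before treatment to avoid TMRE ester cleavage. Exposure to PXA for 1 h, 2 h or 24 h. TMRE staining 20 min, cells collected by trypsinisation, ΔΨm read by flow cytometry. Medium served as negative control, 20 µM CCCP as positive control. Mean ± SEM reported.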

`CC(=O)O[C@H]1C(=O)[C@@]2(C)[C@H]([C@H](OC(=O)c3ccccc3)[C@]3(O)C[C@H](OC(=O)[C@H](O)[C@@H](NC(=O)c4ccccc4)c4ccccc4)C(C)=C1C3(C)C)[C@]1(OC(C)=O)CO[C@@H]1C[C@@H]2O` [PACLITAXEL]: the Activity in the assay on A2780 [1] was 22.6%; with A2780cisR [2] it was 21.3%; with J82 [3], 35.1%; in the assay on J82 [4], 29.1%.
On to `N#CC(C#N)=NNc1cccc(Cl)c1`, for which the result with J82 [5], with J82 [6], in the assay on A2780 [7] and in the assay on A2780cisR [8] was Active.

For the origin of these results see ChEMBL document CHEMBL4396943, “The tetrahydroxanthone-dimer phomoxanthone A is a strong inducer of apoptosis in cisplatin-resistant solid cancer cells” (Bioorg Med Chem, 2019).
